According to ChEMBL document CHEMBL4020830, “Design, Synthesis, and Evaluation of a Novel Series of Indole Sulfonamide Peroxisome Proliferator Activated Receptor (PPAR) α/γ/δ Triple Activators: Discovery of Lanifibranor, a New Antifibrotic Clinical Candidate” (J Med Chem, 2018):
Values after ≈ are worked out from the molar mass of the structure shown.

Legend:
[1] = target: T1, Peroxisome proliferator-activated receptor delta (Homo sapiens, UniProt Q03181); assay: Transactivation of human GAL4-fused PPARdelta LBD expressed in African green monkey COS7 cells co-expressing 5Gal4 pGL3 TK Luc after overnight incubation by luciferase reporter gene assay; format: cell-based
T1 sequence (Q03181 whole entry): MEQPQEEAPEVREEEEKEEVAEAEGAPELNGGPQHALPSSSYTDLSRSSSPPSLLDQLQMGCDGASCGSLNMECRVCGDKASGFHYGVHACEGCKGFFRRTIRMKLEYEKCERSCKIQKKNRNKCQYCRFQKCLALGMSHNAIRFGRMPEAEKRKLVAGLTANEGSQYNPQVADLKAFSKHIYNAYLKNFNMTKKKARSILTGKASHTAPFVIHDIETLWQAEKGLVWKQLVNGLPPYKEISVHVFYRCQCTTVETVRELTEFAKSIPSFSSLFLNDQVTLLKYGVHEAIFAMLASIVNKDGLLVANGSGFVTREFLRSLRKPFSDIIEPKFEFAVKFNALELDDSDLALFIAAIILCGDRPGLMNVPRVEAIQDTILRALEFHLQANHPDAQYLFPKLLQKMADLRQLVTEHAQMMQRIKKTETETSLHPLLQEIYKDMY
Procedure, shortened: (§1)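 Cell-based Gal-4 transactivation assay in COS-7 cells transfected with PPARα, PPARδ or PPARγ ligand-binding domain. EC50 and Emax were derived, with Emax as maximum activation in percent of control. EC50s are means of at least two independent experiments performed in triplicate.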

[2] = target: T2, Peroxisome proliferator-activated receptor alpha (Homo sapiens, UniProt Q07869); assay: Transactivation of human GAL4-fused PPARalpha LBD expressed in African green monkey COS7 cells co-expressing 5Gal4 pGL3 TK Luc after overnight incubation by luciferase reporter gene assay; format: cell-based; procedure, shortened: as §1
T2 sequence (Q07869 whole entry): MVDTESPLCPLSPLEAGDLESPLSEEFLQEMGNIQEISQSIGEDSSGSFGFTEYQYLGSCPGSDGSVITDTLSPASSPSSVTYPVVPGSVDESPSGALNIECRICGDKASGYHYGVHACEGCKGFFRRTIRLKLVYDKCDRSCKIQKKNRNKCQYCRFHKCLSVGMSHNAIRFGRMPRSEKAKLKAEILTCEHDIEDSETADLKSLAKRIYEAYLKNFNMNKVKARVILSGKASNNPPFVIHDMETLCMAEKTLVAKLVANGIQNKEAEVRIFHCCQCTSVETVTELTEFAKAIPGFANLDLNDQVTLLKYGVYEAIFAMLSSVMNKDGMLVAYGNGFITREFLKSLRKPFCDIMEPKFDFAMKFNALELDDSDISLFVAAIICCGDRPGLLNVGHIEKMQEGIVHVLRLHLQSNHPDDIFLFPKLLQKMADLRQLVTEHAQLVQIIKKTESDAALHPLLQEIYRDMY

[3] = target: T3, Peroxisome proliferator-activated receptor alpha (Homo sapiens) (UniProt Q07869); assay: Transactivation of PPARalpha in human HuH7 cells assessed increase in [14C]oleate beta-oxidation at 30 uM preincubated for 48 hrs followed by [14C]oleate addition during last 2 hrs of incubation period relative to control; format: cell-based
T3 sequence (whole entry): T2 sequence (Q07869 whole entry)
Procedure, shortened: (§2)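 Fatty acid beta-oxidation was used as the functional read-out. PPARα activity was tested in human hepatoma HuH7 cells and PPARδ activity in mouse myoblast C2C12 cells, at 1, 3, 10 and 30 µM. Values are % beta-oxidation, mean of at least 2 independent experiments run in triplicate, with single-experiment values flagged.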

[4] = Apparent permeability from apical to basolateral side in human Caco2 cells at 10 uM after 2 hrs by LC-MS/MS analysis; format: ADME, cell-based, Caco-2
[5] = AUC (infinity) in C57Bl6 mouse at 10 mg/kg, po administered as single oral dose; format: ADME, organism-based; details: in vivo
Procedure, shortened: (§3)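 Single oral dose of 10 mg/kg in methyl cellulose vehicle given to C57Bl6 mice. Plasma was sampled over a 24 h period. […]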

[6] = target: T3, Peroxisome proliferator-activated receptor alpha (Homo sapiens); assay: Transactivation of human GAL4-fused PPARalpha LBD expressed in African green monkey COS7 cells co-expressing 5Gal4 pGL3 TK Luc after overnight incubation by luciferase reporter gene assay relative to fenofibric acid; format: cell-based; procedure, shortened: as §1
[7] = Efflux ratio of apparent permeability in human Caco2 cells at 10 uM after 2 hrs by LC-MS/MS analysis; format: ADME, cell-based, Caco-2
[8] = target: T4, Peroxisome proliferator-activated receptor delta (Mus musculus) (UniProt P35396); assay: Transactivation of PPARdelta in mouse C2C12 cells assessed increase in [14C]oleate beta-oxidation at 1 uM preincubated for 48 hrs followed by [14C]oleate addition during last 2 hrs of incubation period relative to control; format: cell-based; procedure, shortened: as §2
T4 sequence (whole entry): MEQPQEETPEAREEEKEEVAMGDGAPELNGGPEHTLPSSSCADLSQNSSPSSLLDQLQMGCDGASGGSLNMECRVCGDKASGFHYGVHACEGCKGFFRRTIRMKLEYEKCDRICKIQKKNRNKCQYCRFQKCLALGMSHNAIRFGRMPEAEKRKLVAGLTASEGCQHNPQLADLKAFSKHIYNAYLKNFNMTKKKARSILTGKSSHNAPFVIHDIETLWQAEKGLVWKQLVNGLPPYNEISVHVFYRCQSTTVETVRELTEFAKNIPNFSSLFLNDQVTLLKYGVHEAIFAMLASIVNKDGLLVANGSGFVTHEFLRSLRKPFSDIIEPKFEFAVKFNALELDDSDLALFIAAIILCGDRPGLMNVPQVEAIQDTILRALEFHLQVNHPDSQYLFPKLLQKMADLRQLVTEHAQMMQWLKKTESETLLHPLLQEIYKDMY

[9] = target: T3, Peroxisome proliferator-activated receptor alpha (Homo sapiens); assay: Transactivation of PPARalpha in human HuH7 cells assessed increase in [14C]oleate beta-oxidation at 10 uM preincubated for 48 hrs followed by [14C]oleate addition during last 2 hrs of incubation period relative to control; format: cell-based; procedure, shortened: as §2
[10] = Aqueous solubility in fasted state simulated intestinal fluid; format: physicochemical
[11] = target: T3, Peroxisome proliferator-activated receptor alpha (Homo sapiens); assay: Transactivation of PPARalpha in human HuH7 cells assessed increase in [14C]oleate beta-oxidation at 1 uM preincubated for 48 hrs followed by [14C]oleate addition during last 2 hrs of incubation period relative to control; format: cell-based; procedure, shortened: as §2
[12] = Tmax in C57Bl6 mouse at 10 mg/kg, po administered as single oral dose; format: ADME, organism-based; details: in vivo; procedure, shortened: as §3
[13] = target: T4, Peroxisome proliferator-activated receptor delta (Mus musculus); assay: Transactivation of PPARdelta in mouse C2C12 cells assessed increase in [14C]oleate beta-oxidation at 30 uM preincubated for 48 hrs followed by [14C]oleate addition during last 2 hrs of incubation period relative to control; format: cell-based; procedure, shortened: as §2
[14] = Cmax in C57Bl6 mouse at 10 mg/kg, po administered as single oral dose; format: ADME, organism-based; details: in vivo; procedure, shortened: as §3

Row | Structure (SMILES) | EC50 [1] | EC50 [2] | Activity [3] | Papp ([4]; caco-2, 2 h, 10 µM) | AUC(0-inf) [5] | Emax [6] | Ratio ([7]; caco-2, 2 h, 10 µM) | Activity [8] | Activity [9] | solubility [10] | Activity [11] | Tmax [12] | Activity [13] | Cmax [14] | Papp A→B at 2 h, 10 µM ([4]; Caco-2) | efflux ratio at 2 h, 10 µM ([7]; Caco-2)
1 | O=C(O)CCCc1cc2cc(Cl)ccc2n1S(=O)(=O)c1ccc2ncsc2c1 [LANIFIBRANOR] | 866 nM | 1540 nM | 120% | 24 ×10⁻⁶ cm/s | 29400 ng·h/mL | 106% | 0.1 | 12% | 113% | 8.7 µM (≈ 3.78 µg/mL) | 44% | 1 h | 55% | 10700 ng/mL |  | 
2 | O=C(O)CCc1cc2cc(Cl)ccc2n1S(=O)(=O)c1ccccc1 | 1910 nM | 260 nM | 96% |  | 37300 ng·h/mL | 101% |  | -6% | 45% | 9 µM (≈ 3.27 µg/mL) | 5% | 1 h | 27% | 14600 ng/mL | 61 ×10⁻⁶ cm/s | 0.2
